Published values of several laboratories.
Compare with care: the assays were run in different laboratories.
ABCG2: Broad substrate specificity ATP-binding cassette transporter ABCG2 (ABCG2, Homo sapiens, UniProt Q9UNQ0)

| Structure (SMILES) | target or system | assay | test system | setting | endpoint | value |
| --- | --- | --- | --- | --- | --- | --- |
| C[C@H](C(=O)N1Cc2c(-c3ccc(C(=O)N4CCCc5ccccc54)cc3)cnn2C[C@H]1C)c1ccccc1 | ABCG2 |  | dog, MDCK-MDR1 |  | Papp B→A | 8.4 ×10⁻⁶ cm/s |
| C/C(O)=C(\C#N)C(=O)Nc1ccc(C(F)(F)F)cc1 | ABCG2 |  | Caco-2 | 1 µM, 2 h, pH 7.4 | Papp B→A | 33.4 ×10⁻⁶ cm/s |
| C=CC1(C)CC(OC(=O)CSc2nc3ccccc3s2)C2(C)C(C)CCC3(CCC(=O)C32)C(C)C1O (stereo not drawn) | K562 | cell growth or viability |  |  | IC50 | 38.2 µM |
| CCOC(=O)[C@@]12C[C@@H]1[C@@H](n1ccc3c(NC)nc(C#Cc4ccc(Cl)s4)nc31)[C@H](O)[C@@H]2O |  |  | male Sprague-Dawley rat, plasma | oral, 1 mg/kg, 2 h | concentration | 5.92 ng/mL |
| COc1cc(Nc2ncc(F)c(Nc3ccc4c(n3)NC(=O)C(C)(C)O4)n2)cc(OC)c1OC | ABCG2 | transporter uptake, inhibitor |  | cell membranes | Ki | 0.065 µM |
| Cc1cc(C)cc(NC(=O)CN(C)S(=O)(=O)c2ccc3[nH]c4c(c3c2)CCCC4)c1 | K562 | cell growth or viability |  |  | IC50 | 12.8 µM |
| C[C@@H]1Cn2ncc(-c3ccc(C(=O)N4CCCc5ccccc54)cc3)c2CN1C(=O)Cc1ccccc1 | ABCG2 |  | dog, MDCK-MDR1 |  | Papp B→A | 16 ×10⁻⁶ cm/s |
| C/N=C(/NC)c1ccc(NC(=O)/C=C/c2ccc(/C=C/C(=O)Nc3ccc(/C(=N\C)NC)cc3)cc2)cc1 | K562 | cell growth or viability |  |  | IC50 | 4.31 µM |
| Cc1n[nH]c(CC(=O)N2Cc3c(-c4ccc(C(=O)N5CCCc6ccccc65)cc4)cnn3C[C@H]2C)n1 | ABCG2 |  | dog, MDCK-MDR1 |  | Papp B→A | 14.1 ×10⁻⁶ cm/s |
| CCc1cc(-c2noc(-c3cc(OC)nc(C4CCCC4)c3)n2)cc(C)c1OC[C@@H](O)CO |  |  | Wistar rat, plasma | oral, 1 mg/kg, 3 h, single dose | concentration | 62.7 ng/mL |
| COc1cccc(-c2n[nH]c(SCc3ccccn3)n2)c1OC |  |  | female Sprague-Dawley rat, plasma | oral, 100 mg/kg, 1 h, single dose | concentration | 62200 ng/mL |
| COc1ccc2c(=O)n(C)c(-c3ccccc3)nc2c1 |  |  | male Sprague-Dawley rat, spleen | oral, 30 mg/kg, 15 min | concentration | 7.53 ng/mL |
| CCCN/C(=N/C)c1ccc(NC(=O)c2ccc(C(=O)Nc3ccc(/C(=N\C)NCCC)cc3)cc2)cc1 | K562 | cell growth or viability |  |  | IC50 | 10.1 µM |
| Cc1noc(C)c1Cn1cc(N2C(=O)CN(Cc3cccc(O)c3)C2=O)cn1 |  |  | male Sprague-Dawley rat, plasma | oral, 100 mg/kg, 12 h | concentration | 11.4 ng/mL |
| Nc1ccc(S(=O)(=O)NC(=O)/C=C\c2ccccc2Cl)cc1 | K562 | cell growth or viability |  |  | IC50 | > 200 µM |
| O=C(O)CSc1nnc(Br)n1-c1ccc(C2CC2)c2ccccc12 | ABCG2 | transporter uptake, inhibitor | Caco-2 | 30 µM, 2 h | inhibition | 27% |
| COC(=O)/C(C#N)=C1\Nc2ccccc2O1 | K562 | cell growth or viability |  |  | IC50 | 20.7 µM |
| CO[C@@H](C(=O)N1Cc2c(-c3ccc(C(=O)N4CCCc5ccccc54)cc3)cnn2C[C@H]1C(C)C)c1cnn(C)c1 (single isomer, unassigned) | ABCG2 |  | dog, MDCK-MDR1 |  | Papp B→A | 33.7 ×10⁻⁶ cm/s |
